The source made the active and inactive calls. The rule behind the calls is not given here.
Assays:
[1] = Toxicity in sheep erythrocytes assessed as induction of hemolysis; format: cell-based, Ovis aries, Erythrocyte; conditions: read-out: HD50 (the source's name)
Method in brief: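 Hemolysis measured on sheep erythrocytes, tested up to 400 μg/mL. Activity expressed as HC50 (μg/mL).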

Jurkat [2] = assay: Cytotoxicity against human Jurkat cells at =>10 uM; format: functional, cell-based
Method in brief: (§1)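 Jurkat human T-cell leukemia cells exposed to compounds at 10⁻²–10 μM. Proliferation read by ³H-thymidine incorporation and expressed as stimulation index (SI). Mean ± SE, n = 4.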

Jurkat [3] = assay: Inhibition of human Jurkat cell proliferation at 1 uM by [3H]thymidine incorporation assay
Jurkat [4] = assay: Immunomodulatory effect in human Jurkat cells assessed as cell proliferation stimulation index at 0.01 uM by [3H]thymidine incorporation assay
Jurkat [5] = assay: Immunomodulatory effect in human Jurkat cells by [3H]thymidine incorporation assay
Jurkat [6] = assay: Cytotoxicity against human Jurkat cells at 1 uM; format: functional, cell-based; method in brief: as §1
Jurkat [7] = assay: Immunomodulatory effect in human Jurkat cells assessed as cell proliferation stimulation index at 1 to 10 uM by [3H]thymidine incorporation assay

Row | Compound | HC50 [1] | Activity (Jurkat [2]) | Activity (Jurkat [3]) | Activity (Jurkat [4]) | Activity (Jurkat [5]) | Activity (Jurkat [6]) | Activity (Jurkat [7])
1 | C=CC(C)(CC/C=C(\CO)C(=O)O[C@H]1C[C@]2(C(=O)O)[C@H](O)C[C@]3(C)C(=CC[C@@H]4[C@@]5(C)CC[C@H](O[C@@H]6O[C@H](CO[C@@H]7O[C@H](C)[C@H](O)[C@H](O)[C@H]7O[C@@H]7OC[C@@H](O)[C@H](O)[C@H]7O)[C@@H](O)[C@H](O)[C@H]6O[C@@H]6O[C@H](CO)[C@@H](O)[C@H](O)[C@H]6O)C(C)(C)[C@@H]5CC[C@]43C)[C@@H]2CC1(C)C)O[C@@H]1O[C@@H](C)[C@H](O)[C@@H](O)[C@@H]1O (stereo not given in full) | > 400 µg/mL | Toxic |  |  |  |  | 
2 | C[C@@H]1O[C@@H](O[C@H]2[C@H](OC(=O)[C@]34C[C@H](OC(=O)c5ccccc5O)C(C)(C)C[C@H]3C3=CC[C@@H]5[C@@]6(C)CC[C@H](O[C@@H]7O[C@H](CO[C@@H]8O[C@H](C)[C@H](O)[C@H](O)[C@H]8O[C@@H]8OC[C@@H](O)[C@H](O)[C@H]8O)[C@@H](O)[C@H](O)[C@H]7O[C@@H]7O[C@H](CO)[C@@H](O)[C@H](O)[C@H]7O)C(C)(C)[C@@H]6CC[C@@]5(C)[C@]3(C)C[C@H]4O)O[C@H](CO)[C@@H](O)[C@@H]2O)[C@H](O)[C@H](O[C@@H]2O[C@H](CO)[C@@H](O)[C@H](O)[C@H]2O)[C@H]1O[C@@H]1O[C@@H](CO)[C@H](O)[C@H]1O [ADIANTHIFOLIOSIDE B] |  |  | Active | 1.21 | Dose-dependent effect |  | 
3 | CC(=O)N[C@H]1[C@H](O[C@H]2CC[C@]3(C)[C@H]4CC=C5[C@@H]6CC(C)(C)[C@@H](OC(=O)c7ccccc7O)C[C@]6(C(=O)O[C@@H]6O[C@H](CO)[C@@H](O)[C@H](O)[C@H]6O[C@@H]6O[C@@H](C)[C@H](O[C@@H]7O[C@@H](CO)[C@H](O)[C@H]7O)[C@@H](O[C@@H]7O[C@H](CO)[C@@H](O)[C@H](O)[C@H]7O)[C@H]6O)[C@H](O)C[C@@]5(C)[C@]4(C)CC[C@H]3C2(C)C)O[C@H](CO[C@@H]2O[C@H](C)[C@H](O)[C@H](O)[C@H]2O[C@@H]2OC[C@@H](O)[C@H](O)[C@H]2O)[C@@H](O)[C@@H]1O [ADIANTHIFOLIOSIDE A] | 17.5 µg/mL |  |  |  |  | Toxic | 
4 | CC(=O)N[C@H]1[C@H](O[C@H]2CC[C@]3(C)[C@H]4CC=C5[C@@H]6CC(C)(C)[C@@H](O)C[C@]6(C(=O)O)[C@H](O)C[C@@]5(C)[C@]4(C)CC[C@H]3C2(C)C)O[C@H](CO[C@@H]2O[C@H](C)[C@H](O)[C@H](O)[C@H]2O[C@@H]2OC[C@@H](O)[C@H](O)[C@H]2O)[C@@H](O)[C@@H]1O | > 400 µg/mL |  |  |  |  | Not toxic | Active

Source: ChEMBL document CHEMBL1150676, “Two new biologically active triterpenoidal saponins acylated with salicylic acid from Albizia adianthifolia” (J Nat Prod, 2003)
